In the RNAGym collection of RNA variant scans (doi:10.1126/science.aae0568):
Fewer inactive variants are shown than the library holds.

B1: tRNA (parent)
chain: GUUCCGUUGGCGUAAUGGUAACGCGUCUCCCUCCUAAGGAGAAGACUGCGGGUUCGAGUCCCGUACGGAACG

Variants of: B1
Assay: yeast fitness relative to wild type (ratio to wild type); higher = fitter; tRNA-Arg(CCU), competitive growth, 37 C, YPD
Procedure, shortened: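 Variants of the tRNA-Arg(CCU) gene were chemically synthesised with a 3% per-site mutation rate across 69 sites and placed at the native genomic locus in Saccharomyces cerevisiae. Six parallel replicates of the pooled strains were competed in YPD at 37°C for 24 hours, and gene amplicons from the start and end populations were read by 100-nucleotide paired-end sequencing. Darwinian fitness relative to wild type was derived from changes in genotype frequencies. Genotypes required ≥ 100 starting reads, and estimates < 0.5 were set to 0.5.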
U2A C5U A42G C46G G56C C61A showed a yeast fitness of at most 0.5. G23A A36G A57C C60A showed a yeast fitness of at most 0.5. A15U C55U G56A C66G showed a yeast fitness of 0.59. For U32A A40C G58C G63A, the yeast fitness was at most 0.5. Work on C22A C29A A43U yielded a yeast fitness of at most 0.5. In the case of C29A A43C, the yeast fitness is reported as 0.748. Variant C31A A43U G68U has a yeast fitness of 0.72. In the case of C11G A14G A21U A36G, the yeast fitness is reported as at most 0.5. U2G C24G gave a yeast fitness of 0.769. U3C A70U showed a yeast fitness of 1.01. For C5G C30A A40G A70U, the yeast fitness was at most 0.5. Variant G56A G63A G67C has a yeast fitness of 0.543. A21U C31G gave a yeast fitness of 0.842. With U13A C24G G25A C31U the yeast fitness was at most 0.5. Variant C5G G48C C49U U54G C55U C66A has a yeast fitness of 0.604. Variant C34U G39C G50A has a yeast fitness of 0.557. For G12A C27G G50A, the yeast fitness was at most 0.5. With C24G G38C C62A the yeast fitness was 0.852. For C22A C30U U35C, the yeast fitness was at most 0.5. With G6C U13C C46A the yeast fitness was 0.627. For G10A C22G C27U G56A, the yeast fitness was at most 0.5. Variant A43U G48U has a yeast fitness of 0.77. With C31G C34A C55U U59C the yeast fitness was at most 0.5. C33U A36G G41A C61G showed a yeast fitness of at most 0.5. With C46U C49U U53C the yeast fitness was 0.703. For U7A G10C C31G G67U, the yeast fitness was at most 0.5. C34U A36C U53C gave a yeast fitness of at most 0.5. Work on U2G C62G yielded a yeast fitness of 0.632. In the case of C24U A36G G58C C66G G68A, the yeast fitness is reported as 0.569. Variant C5U G52A C66U has a yeast fitness of 0.584. C29G A40U G50C showed a yeast fitness of 0.636. For C29U C30U G63A, the yeast fitness was 0.514. For A42U G63A, the yeast fitness was 0.868. With C30U C31G A57U the yeast fitness was at most 0.5. For G10C C60U G63C, the yeast fitness was at most 0.5. With A15G A36U C55U A65U the yeast fitness was at most 0.5. With A21U G67A the yeast fitness was 0.818. For A36G G48C C60A, the yeast fitness was at most 0.5. In the case of G9C G12A A21C U26A G39C, the yeast fitness is reported as 0.632. G17A A42C A70C gave a yeast fitness of 0.688. In the case of U26A C31U G48A, the yeast fitness is reported as 0.998. C55G U59A showed a yeast fitness of 0.677. A20G U35G A65U gave a yeast fitness of at most 0.5. With U32A C33U U47A the yeast fitness was 0.54. For U16G A45U, the yeast fitness was 0.969. Variant G9C C29G C34G has a yeast fitness of at most 0.5. For U54C C60G, the yeast fitness was 0.539. With U7G G12A the yeast fitness was 0.816. C22U C31G A43U showed a yeast fitness of 0.612. In the case of C31A C33G, the yeast fitness is reported as 0.569. For C33U C34A A43C G48A, the yeast fitness was at most 0.5. For G9C G67C, the yeast fitness was 0.746. Variant U7A U16C A21U U26A C46U C60U has a yeast fitness of 0.55. A14G A15U U32G C34G U47C G63C showed a yeast fitness of at most 0.5. Work on U3C A45U U64C yielded a yeast fitness of 0.709. With C31G A42G the yeast fitness was 0.721. Work on C31A A57C yielded a yeast fitness of 0.544. Work on C49U C61A A65U yielded a yeast fitness of at most 0.5. With A14U G44C G51A A70U the yeast fitness was 0.596. U16C A65G A70C showed a yeast fitness of 0.786. For U19C A20C C31G A65C, the yeast fitness was at most 0.5. For C5A C11G C24A C55U G63C, the yeast fitness was at most 0.5. Variant U26A C60A has a yeast fitness of 0.787. A21C C27U C46G G48A C62G G68C gave a yeast fitness of at most 0.5. For A14G C22G U35A, the yeast fitness was 0.61. For C33G G38A, the yeast fitness was 0.684. Variant C11U G23C C31G C60G A65U has a yeast fitness of at most 0.5. G9A C22A U53A A57G gave a yeast fitness of 0.554. In the case of U26A A57C G67A A69U, the yeast fitness is reported as 0.58. Work on U7A G9C C30U C34G G68C yielded a yeast fitness of 0.56. C30U C49G C61U showed a yeast fitness of 0.547. C30U C34G G38C A65C gave a yeast fitness of 0.537. With G10A A15G A42C the yeast fitness was at most 0.5. Variant C11A C55G A69C has a yeast fitness of at most 0.5. Variant G9C U13G G38C A45G C62G has a yeast fitness of at most 0.5. Variant G18C A45C A65C has a yeast fitness of 0.598. In the case of U8C A15U G38C G39A A43C C60G A65C, the yeast fitness is reported as at most 0.5. In the case of U32C A40U, the yeast fitness is reported as 1.01. C22G C33U gave a yeast fitness of 0.713. Variant A15U A21C G23C C55A U64A A65C has a yeast fitness of at most 0.5. Work on C4A U8A G18A C27U A45U yielded a yeast fitness of at most 0.5. A37G U47C gave a yeast fitness of 0.744. A15U U16A A21C C33G gave a yeast fitness of 0.558. For A20U C31G C55G C60G C66U A70U, the yeast fitness was at most 0.5. Variant G12A C29A A65U has a yeast fitness of at most 0.5. With C27U U35G A57C A65C A70U the yeast fitness was at most 0.5. In the case of A43G G63A, the yeast fitness is reported as 0.745. In the case of A15G C46U, the yeast fitness is reported as 0.987. C61G A70G gave a yeast fitness of 0.685. With C24A U32A C55A G68C the yeast fitness was at most 0.5. With C5U A15U G63A A70U the yeast fitness was 0.807. C34U A37U G58C gave a yeast fitness of 0.543. A20C C31A C34G A57G A65U showed a yeast fitness of at most 0.5. With C11G C34A A36U G48A G52C C60A the yeast fitness was 0.646. G10C A36U C60G showed a yeast fitness of at most 0.5. G6A A20C C46G gave a yeast fitness of 0.696. Work on C4G G68A yielded a yeast fitness of 0.904. U26C G39A U59A C60G C62U showed a yeast fitness of at most 0.5. In the case of G52C A69U, the yeast fitness is reported as 0.707. With G18A A36U the yeast fitness was 0.66. In the case of A15C G56C U59C, the yeast fitness is reported as at most 0.5. For U3A G56A, the yeast fitness was 1.02. Variant A14G A45C G58A has a yeast fitness of 0.622. C30U G51C G58C gave a yeast fitness of at most 0.5. C30U A45U C49G gave a yeast fitness of 0.713. C34G G52C A70U showed a yeast fitness of 0.542. For C5U G10C, the yeast fitness was 0.629. In the case of C22A G23C A36C C60G A65C, the yeast fitness is reported as at most 0.5. In the case of U2C U16C C22A U35A A45C, the yeast fitness is reported as at most 0.5. C24G U59G A65U showed a yeast fitness of 0.659. In the case of U28C A65G, the yeast fitness is reported as 0.998. Work on C5G U13A C22G U59A yielded a yeast fitness of at most 0.5. For U28A A40U, the yeast fitness was 0.984. C11U C30U G48C G68C showed a yeast fitness of at most 0.5. Variant G17A C22G C27A A36G has a yeast fitness of at most 0.5. Variant C4G C49U has a yeast fitness of 0.933. Variant U3C A36C A43C A69C has a yeast fitness of at most 0.5. For U26G C55G U59A U64G, the yeast fitness was at most 0.5. U8C C11G G63A C66G showed a yeast fitness of at most 0.5. In the case of C27U U35C A69U, the yeast fitness is reported as 0.802. G18C U19C gave a yeast fitness of 0.587. With C5U U28C C61U the yeast fitness was 0.705. Variant A14U A15C has a yeast fitness of 0.681. C11A U13C C49U U54C C61G C66U gave a yeast fitness of 0.64. G23C U26C A37G A40G A42G U64C gave a yeast fitness of at most 0.5. G6A A21C C49A A70G gave a yeast fitness of at most 0.5. For U8C C11U A21G, the yeast fitness was 0.7. U32A A43G U64G showed a yeast fitness of at most 0.5. U19C G50A C55A A65U gave a yeast fitness of at most 0.5. With A57U A65U G68C the yeast fitness was at most 0.5. Variant U28G A57C has a yeast fitness of 0.587. For U2C C4U C46U G50U C55U, the yeast fitness was at most 0.5. Variant C31G G38A C61A G63A A65G has a yeast fitness of at most 0.5. Variant G18A C31A has a yeast fitness of 0.554. In the case of A14G C30G A45G, the yeast fitness is reported as 0.585. For A42C G68U, the yeast fitness was 0.873. With G56A A65G C66U A69U the yeast fitness was 0.573. For G52C G68A, the yeast fitness was 0.583. Variant C22G C30G G68A has a yeast fitness of at most 0.5. A43C G67U gave a yeast fitness of 0.849. Variant U19A A21G C27U C33U has a yeast fitness of at most 0.5. C4U G9C G18A A21G C24U A37C gave a yeast fitness of 0.694. With G39C C66U A69U the yeast fitness was 0.551. With C4A U28G G48A C49G G50U the yeast fitness was at most 0.5. For G18C U19G A45C G67A, the yeast fitness was at most 0.5. For C22A C30A, the yeast fitness was 0.686. G12C C30U A43G gave a yeast fitness of 0.515. Variant C4U C66A G68C has a yeast fitness of 0.546. Variant G6C U26C C31A G38C has a yeast fitness of at most 0.5. C22G U28A C31G showed a yeast fitness of at most 0.5. Work on U2G U3C C55U C61A yielded a yeast fitness of at most 0.5. Variant U8A C61A A65U has a yeast fitness of 0.554. G12A U19G U35C A40U gave a yeast fitness of 0.521. U2G A57U showed a yeast fitness of 0.66. In the case of G12C A14G, the yeast fitness is reported as 0.793. A15G A36C U47A G48C U54G A65C gave a yeast fitness of at most 0.5. With A14G A21C C30G the yeast fitness was at most 0.5. Work on A20G C60A C61G yielded a yeast fitness of at most 0.5. G10A C24G A40G C46G showed a yeast fitness of 0.556. C11A A15G C22G C61U G68A showed a yeast fitness of at most 0.5. Work on A20U C27G C49A yielded a yeast fitness of at most 0.5. In the case of U16A C46U G51C, the yeast fitness is reported as 0.769. Work on A14C C46U yielded a yeast fitness of 0.915. Variant C5G C22U C29G has a yeast fitness of 0.659. A20G G56C A70U showed a yeast fitness of 0.859. In the case of G18A A40C U47G A65C, the yeast fitness is reported as at most 0.5. Variant A14U C29U A37U C66U has a yeast fitness of at most 0.5.
